Active and inactive are the calls of the source.
Legend:
[1] = test system: Mycolicibacterium smegmatis MC2 155; assay: Inhibition of STPK in Mycobacterium smegmatis MC2 155 expressing aminoglycoside phophotransferase-8 assessed as growth inhibition at 5 nmol/disk after 18 hrs in presence of kanamycin by paper disk method
[2] = test system: Mycobacterium tuberculosis; assay: Antimycobacterial activity against Mycobacterium tuberculosis H37Rv in liquid medium; type: functional
Procedure, shortened: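 M. tuberculosis H37Rv; MIC determined in liquid medium on the automated Bactec MGIT 960 system.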

[3] = test system: Mycolicibacterium smegmatis; assay: Antimycobacterial activity against Mycobacterium smegmatis MC2 155 in liquid medium after 48 hrs by two-fold serial dilution method; type: functional; details: MC2 155, 48 h
Procedure, shortened: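 M. smegmatis mc2 155 grown overnight in Lemco-Tw broth, diluted 1:200 in fresh broth. […] Top wells could carry 4% DMSO. Incubated 48 h at 37 °C with shaking at 250 rpm. MIC is the lowest concentration with no visible growth.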

[4] = test system: Mycolicibacterium smegmatis; assay: Antimycobacterial activity against Mycobacterium smegmatis MC2 155 in solid medium by two-fold serial dilution method; type: functional
Procedure, shortened: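 M290 soybean-casein agar plates carried two-fold compound dilutions, 8–64 or 8–128 µg/ml, some with extra 20 or 25 µg/ml plates.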

[5] = test system: Mycolicibacterium smegmatis; assay: Antimycobacterial activity against Mycobacterium smegmatis atR9 in liquid medium after 48 hrs by two-fold serial dilution method; type: functional; details: atR9, 48 h
Procedure, shortened: (§1)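 M. smegmatis resistant mutants were isolated on M290 agar containing 3.5-4× MIC of the test compound at 30°C and resistance was reconfirmed. MIC was then run in Lemco-Tw broth (Tween-80 0.05%). An overnight culture was diluted 1:200, and two-fold serial dilutions in DMSO were added. Plates were incubated at 37°C and 250 rpm for 48 h. MIC was read as the lowest concentration with no visible growth.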

[6] = test system: Mycolicibacterium smegmatis; assay: Antimycobacterial activity against Mycobacterium smegmatis atR14 in liquid medium after 48 hrs by two-fold serial dilution method; type: functional; details: atR14, 48 h; procedure, shortened: as §1
[7] = test system: Mycolicibacterium smegmatis; assay: Antimycobacterial activity against Mycobacterium smegmatis atR17 in liquid medium after 48 hrs by two-fold serial dilution method; type: functional; details: atR17, 48 h; procedure, shortened: as §1
[8] = test system: Mycolicibacterium smegmatis; assay: Antimycobacterial activity against Mycobacterium smegmatis atR19 in liquid medium after 48 hrs by two-fold serial dilution method; type: functional; details: atR19, 48 h; procedure, shortened: as §1
[9] = test system: Mycolicibacterium smegmatis; assay: Antimycobacterial activity against Mycobacterium smegmatis atR1 in liquid medium after 48 hrs by two-fold serial dilution method; type: functional; details: atR1, 48 h; procedure, shortened: as §1
[10] = test system: Mycolicibacterium smegmatis; assay: Antimycobacterial activity against Mycobacterium smegmatis atR8 in liquid medium after 48 hrs by two-fold serial dilution method; type: functional; details: atR8, 48 h; procedure, shortened: as §1
[11] = test system: Mycolicibacterium smegmatis; assay: Antimycobacterial activity against Mycobacterium smegmatis atR10 in liquid medium after 48 hrs by two-fold serial dilution method; type: functional; details: atR10, 48 h; procedure, shortened: as §1
[12] = test system: Mycolicibacterium smegmatis; assay: Antimycobacterial activity against Mycobacterium smegmatis atR11 in liquid medium after 48 hrs by two-fold serial dilution method; type: functional; details: atR11, 48 h; procedure, shortened: as §1
[13] = test system: Mycolicibacterium smegmatis; assay: Antimycobacterial activity against Mycobacterium smegmatis atR33 in liquid medium after 48 hrs by two-fold serial dilution method; type: functional; details: atR33, 48 h; procedure, shortened: as §1
[14] = test system: Mycolicibacterium smegmatis; assay: Antimycobacterial activity against Mycobacterium smegmatis atR37 in liquid medium after 48 hrs by two-fold serial dilution method; type: functional; details: atR37, 48 h; procedure, shortened: as §1
[15] = test system: Mycolicibacterium smegmatis; assay: Antimycobacterial activity against Mycobacterium smegmatis atR40 in liquid medium after 48 hrs by two-fold serial dilution method; type: functional; details: atR40, 48 h; procedure, shortened: as §1
[16] = test system: Mycolicibacterium smegmatis; assay: Antimycobacterial activity against Mycobacterium smegmatis atR2 in liquid medium after 48 hrs by two-fold serial dilution method; type: functional; details: atR2, 48 h; procedure, shortened: as §1
[17] = test system: Mycolicibacterium smegmatis; assay: Antimycobacterial activity against Mycobacterium smegmatis atR1 assessed as decrease in drug resistance development at 40 nmol/disc after 2 to 3 days by paper disc method; type: functional, organism-based
Procedure, shortened: (§2)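 Mutant M. smegmatis strains were grown in Middlebrook 7H9/OADC/Tween/glycerol to OD600 1.2. Cultures were diluted 1:9:10 (culture:water:M290) and overlaid on M290 agar. Commercial or impregnated paper discs were applied and plates incubated 2–3 days at 37 °C. Inhibition halos were measured to 1 mm, run in triplicate, mean ± SD.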

[18] = test system: Mycolicibacterium smegmatis; assay: Antimycobacterial activity against Mycobacterium smegmatis atR2 assessed as decrease in drug resistance development at 40 nmol/disc after 2 to 3 days by paper disc method; type: functional, organism-based; procedure, shortened: as §2
[19] = test system: Mycolicibacterium smegmatis; assay: Antimycobacterial activity against Mycobacterium smegmatis atR11 assessed as decrease in drug resistance development at 40 nmol/disc after 2 to 3 days by paper disc method; type: functional, organism-based; procedure, shortened: as §2
[20] = test system: Mycolicibacterium smegmatis; assay: Antimycobacterial activity against Mycobacterium smegmatis atR8 assessed as decrease in drug resistance development at 40 nmol/disc after 2 to 3 days by paper disc method; type: functional, organism-based
Procedure, shortened: (§3)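 Drug-resistant M. smegmatis mc2 155 mutants, isolated on M290 agar with 3.5-4× MIC of compound and resistance re-confirmed, grown in Middlebrook 7H9 (OADC, 0.1% Tween-80, 0.4% glycerol) to OD600 1.2. Diluted 1:9:10 culture:water:M290 and poured as top layer on M290 agar. Impregnated paper discs applied; 37 °C for 2–3 days. Halos measured to nearest 1 mm; triplicates, mean ± SD versus control strain.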

[21] = test system: Mycolicibacterium smegmatis; assay: Antimycobacterial activity against Mycobacterium smegmatis atR10 assessed as decrease in drug resistance development at 40 nmol/disc after 2 to 3 days by paper disc method; type: functional, organism-based; procedure, shortened: as §2
[22] = test system: Mycolicibacterium smegmatis; assay: Antimycobacterial activity against Mycobacterium smegmatis atR14 assessed as decrease in drug resistance development at 40 nmol/disc after 2 to 3 days by paper disc method; type: functional, organism-based; procedure, shortened: as §2
[23] = test system: Mycolicibacterium smegmatis; assay: Antimycobacterial activity against Mycobacterium smegmatis atR17 assessed as decrease in drug resistance development at 40 nmol/disc after 2 to 3 days by paper disc method; type: functional, organism-based; procedure, shortened: as §2
[24] = test system: Mycolicibacterium smegmatis; assay: Antimycobacterial activity against Mycobacterium smegmatis atR19 assessed as decrease in drug resistance development at 40 nmol/disc after 2 to 3 days by paper disc method; type: functional, organism-based; procedure, shortened: as §2
[25] = test system: Mycolicibacterium smegmatis; assay: Antimycobacterial activity against Mycobacterium smegmatis atR33 assessed as decrease in drug resistance development at 40 nmol/disc after 2 to 3 days by paper disc method; type: functional, organism-based; procedure, shortened: as §2
[26] = test system: Mycolicibacterium smegmatis; assay: Antimycobacterial activity against Mycobacterium smegmatis atR37 assessed as decrease in drug resistance development at 40 nmol/disc after 2 to 3 days by paper disc method; type: functional, organism-based; procedure, shortened: as §3
[27] = test system: Mycolicibacterium smegmatis; assay: Antimycobacterial activity against Mycobacterium smegmatis atR40 assessed as decrease in drug resistance development at 40 nmol/disc after 2 to 3 days by paper disc method; type: functional, organism-based; procedure, shortened: as §3
[28] = test system: Mycolicibacterium smegmatis; assay: Antimycobacterial activity against Mycobacterium smegmatis atR40 assessed as decrease in drug resistance development at 2 ug/disc after 2 to 3 days by paper disc method; type: functional, organism-based; procedure, shortened: as §3
[29] = test system: Mycolicibacterium smegmatis; assay: Antimycobacterial activity against Mycobacterium smegmatis atR2 assessed as decrease in drug resistance development at 2 ug/disc after 2 to 3 days by paper disc method; type: functional, organism-based; procedure, shortened: as §2
[30] = test system: Mycolicibacterium smegmatis; assay: Antimycobacterial activity against Mycobacterium smegmatis atR19 assessed as decrease in drug resistance development at 2 ug/disc after 2 to 3 days by paper disc method; type: functional, organism-based; procedure, shortened: as §2
[31] = test system: Mycolicibacterium smegmatis MC2 155; assay: Inhibition of STPK in Mycobacterium smegmatis MC2 155 expressing aminoglycoside phophotransferase-8 assessed as growth inhibition at 100 nmol/disk after 18 hrs in presence of kanamycin by paper disk method

Cc1cc(C)n(-c2nnc3nc(-c4ccccc4)c(SC(C)C)n3n2)n1
11 mm: inhibition zone (IZ) [1]

CCC(CCCO)Sc1cnc2nnc(-n3nc(C)cc3C)nn12 (stereo not drawn)
9.3 mm: inhibition zone (IZ) [1]

Cc1cc(C)n(-c2nnc3ncc(Sc4ccccc4)n3n2)n1
61.8 µM: MIC [4]
inactive: Activity [17] | Activity [18] | Activity [19] | Activity [20] | Activity [21] | Activity [22] | Activity [23] | Activity [24] | Activity [25] | Activity [26] | Activity [27]
99 µM: MIC [3]
> 64 mg/L: MIC [5] | MIC [6] | MIC [7] | MIC [8] | MIC [9] | MIC [10] | MIC [11] | MIC [12] | MIC [13] | MIC [14] | MIC [15] | MIC [16]
3.1 µM: MIC [2]
11.5 mm: inhibition zone (IZ) [1]

CC1COc2c(N3CCN(C)CC3)c(F)cc3c(=O)c(C(=O)O)cn1c23 (stereo not drawn)
inactive: Activity [28] | Activity [29] | Activity [30]

COc1ccc(OC)c(Sc2cnc3nnc(-n4nc(C)cc4C)nn23)c1
9.3 mm: inhibition zone (IZ) [31]

Reference: ChEMBL document CHEMBL4359813, “Synthesis and antimycobacterial activity of imidazo[1,2-b][1,2,4,5]tetrazines” (2019)
